Measured values taken from PMC6500982 (Cancer Science, 2019).

Experiment: Safety and tolerability
Type: in vivo, human
How it was run: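 Patients (enrolled January 2015–February 2016) received oral test compound in four cohorts: 160, 320 or 480 mg QD, or 300 mg BID. Dosing continued until progression, unacceptable AEs or consent withdrawal. AEs were graded by CTCAE v4.0, alongside laboratory tests, vital signs and ECGs. The safety population was all patients receiving ≥1 dose.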

[1] = Japanese patients with B‐cell NHL and CLL

## CC#CC(=O)N1CC[C@@H](n2c(=O)n(-c3ccc(Oc4ccccc4)cc3)c3c(N)ncnc32)C1 [tirabrutinib]
320 mg QD N = 3
  Myalgia, Any grade: 0 n (%)
  Myalgia, Grade ≥3: 0 n (%)
  Nasopharyngitis, Any grade: 0 n (%)
  Nasopharyngitis, Grade ≥3: 0 n (%)
  Nausea, Any grade: 0 n (%)
  Nausea, Grade ≥3: 0 n (%)
  Neutropenia, Any grade: 2 (66.7) n (%)
  Neutropenia, Grade ≥3: 2 (66.7) n (%)
  Pharyngitis, Any grade: 0 n (%)
  Pharyngitis, Grade ≥3: 0 n (%)
  Pyrexia, Any grade: 0 n (%)
  Pyrexia, Grade ≥3: 0 n (%)
  Rash, Any grade: 2 (66.7) n (%)
  Rash, Grade ≥3: 0 n (%)
  Thrombocytopenia, Any grade: 1 (33.3) n (%)
  Thrombocytopenia, Grade ≥3: 0 n (%)
  Upper respiratory tract inflammation, Any grade: 1 (33.3) n (%)
  Upper respiratory tract inflammation, Grade ≥3: 0 n (%)
  Vomiting, Any grade: 1 (33.3) n (%)
  Vomiting, Grade ≥3: 0 n (%)
480 mg QD N = 4
  All AEs, Any grade: 4 (100.0) n (%)
  All AEs, Grade ≥3: 2 (50.0) n (%)
  Anemia, Any grade: 2 (50.0) n (%)
  Anemia, Grade ≥3: 1 (25.0) n (%)
  Arthralgia, Any grade: 0 n (%)
  Arthralgia, Grade ≥3: 0 n (%)
  Aspartate aminotransferase increased, Any grade: 1 (25.0) n (%)
  Aspartate aminotransferase increased, Grade ≥3: 0 n (%)
  Constipation, Any grade: 1 (25.0) n (%)
  Constipation, Grade ≥3: 0 n (%)
  Cystitis, Any grade: 0 n (%)
  Cystitis, Grade ≥3: 0 n (%)
  Diarrhea, Any grade: 0 n (%)
  Diarrhea, Grade ≥3: 0 n (%)
  Dysgeusia, Any grade: 1 (25.0) n (%)
  Dysgeusia, Grade ≥3: 0 n (%)
  Gamma‐glutamyltransferase increased, Any grade: 0 n (%)
  Gamma‐glutamyltransferase increased, Grade ≥3: 0 n (%)
  Headache, Any grade: 0 n (%)
  Headache, Grade ≥3: 0 n (%)
  Hypokalemia, Any grade: 2 (50.0) n (%)
  Hypokalemia, Grade ≥3: 0 n (%)
  Hypophosphatemia, Any grade: 2 (50.0) n (%)
  Hypophosphatemia, Grade ≥3: 1 (25.0) n (%)
  Insomnia, Any grade: 0 n (%)
  Insomnia, Grade ≥3: 0 n (%)
  Leukopenia, Any grade: 0 n (%)
  Leukopenia, Grade ≥3: 0 n (%)
  Lymphopenia, Any grade: 1 (25.0) n (%)
  Lymphopenia, Grade ≥3: 0 n (%)
  Malaise, Any grade: 1 (25.0) n (%)
  Malaise, Grade ≥3: 0 n (%)
  Myalgia, Any grade: 0 n (%)
  Myalgia, Grade ≥3: 0 n (%)
  Nasopharyngitis, Any grade: 0 n (%)
  Nasopharyngitis, Grade ≥3: 0 n (%)
  Nausea, Any grade: 1 (25.0) n (%)
  Nausea, Grade ≥3: 0 n (%)
  Neutropenia, Any grade: 1 (25.0) n (%)
  Neutropenia, Grade ≥3: 1 (25.0) n (%)
  Pharyngitis, Any grade: 0 n (%)
  Pharyngitis, Grade ≥3: 0 n (%)
  Pyrexia, Any grade: 0 n (%)
  Pyrexia, Grade ≥3: 0 n (%)
  Rash, Any grade: 2 (50.0) n (%)
  Rash, Grade ≥3: 0 n (%)
  Thrombocytopenia, Any grade: 1 (25.0) n (%)
  Thrombocytopenia, Grade ≥3: 0 n (%)
  Upper respiratory tract inflammation, Any grade: 0 n (%)
  Upper respiratory tract inflammation, Grade ≥3: 0 n (%)
  Vomiting, Any grade: 2 (50.0) n (%)
  Vomiting, Grade ≥3: 0 n (%)
Cohort 4 (300 mg BID), WM patient
  Patients with DLT (grade 3 pneumonitis): 1 patient
[1]
  Tolerability: well tolerated
  Tolerability confirmed up to (dose): up to 300 mg BID
Japanese patients with B‐cell NHL and CLL, listed as Tirabrutinib
  Tolerability: generally well tolerated
Mallory‐Weiss syndrome, de novo reactivation of HBV, acute myeloid leukemia, pneumonitis (1 patient each)
  Serious AEs reported as study drug‐related: 4
Total (all cohorts) N = 17
  All AEs, Any grade: 17 (100.0) n (%)
  All AEs, Grade ≥3: 8 (47.1) n (%)
  Anemia, Any grade: 3 (17.6) n (%)
  Anemia, Grade ≥3: 2 (11.8) n (%)
  Arthralgia, Any grade: 3 (17.6) n (%)
  Arthralgia, Grade ≥3: 0 n (%)
  Aspartate aminotransferase increased, Any grade: 2 (11.8) n (%)
  Aspartate aminotransferase increased, Grade ≥3: 0 n (%)
  Constipation, Any grade: 3 (17.6) n (%)
  Constipation, Grade ≥3: 0 n (%)
  Cystitis, Any grade: 2 (11.8) n (%)
  Cystitis, Grade ≥3: 0 n (%)
  Diarrhea, Any grade: 3 (17.6) n (%)
  Diarrhea, Grade ≥3: 0 n (%)
  Dysgeusia, Any grade: 2 (11.8) n (%)
  Dysgeusia, Grade ≥3: 0 n (%)
  Gamma‐glutamyltransferase increased, Any grade: 2 (11.8) n (%)
  Gamma‐glutamyltransferase increased, Grade ≥3: 0 n (%)
  Headache, Any grade: 2 (11.8) n (%)
  Headache, Grade ≥3: 0 n (%)
  Hypokalemia, Any grade: 2 (11.8) n (%)
  Hypokalemia, Grade ≥3: 0 n (%)
  Hypophosphatemia, Any grade: 2 (11.8) n (%)
  Hypophosphatemia, Grade ≥3: 1 (5.9) n (%)
  Insomnia, Any grade: 3 (17.6) n (%)
  Insomnia, Grade ≥3: 0 n (%)
  Leukopenia, Any grade: 2 (11.8) n (%)
  Leukopenia, Grade ≥3: 2 (11.8) n (%)
  Lymphopenia, Any grade: 2 (11.8) n (%)
  Lymphopenia, Grade ≥3: 1 (5.9) n (%)
  Malaise, Any grade: 3 (17.6) n (%)
  Malaise, Grade ≥3: 0 n (%)
  Myalgia, Any grade: 2 (11.8) n (%)
  Myalgia, Grade ≥3: 0 n (%)
  Nasopharyngitis, Any grade: 2 (11.8) n (%)
  Nasopharyngitis, Grade ≥3: 0 n (%)
  Nausea, Any grade: 3 (17.6) n (%)
  Nausea, Grade ≥3: 0 n (%)
  Neutropenia, Any grade: 4 (23.5) n (%)
  Neutropenia, Grade ≥3: 4 (23.5) n (%)
  Pharyngitis, Any grade: 2 (11.8) n (%)
  Pharyngitis, Grade ≥3: 0 n (%)
  Pyrexia, Any grade: 2 (11.8) n (%)
  Pyrexia, Grade ≥3: 0 n (%)
  Rash, Any grade: 6 (35.3) n (%)
  Rash, Grade ≥3: 0 n (%)
  Thrombocytopenia, Any grade: 2 (11.8) n (%)
  Thrombocytopenia, Grade ≥3: 0 n (%)
  Upper respiratory tract inflammation, Any grade: 2 (11.8) n (%)
  Upper respiratory tract inflammation, Grade ≥3: 0 n (%)
  Vomiting, Any grade: 5 (29.4) n (%)
  Vomiting, Grade ≥3: 0 n (%)
All patients
  Tirabrutinib‐induced lymphocytosis: no tirabrutinib‐induced lymphocytosis observed
All patients N = 17
  Anemia, grade ≥3 (grade 3 or 4): 11.8%
  Leukopenia, grade ≥3 (grade 3 or 4): 11.8%
  Neutropenia, grade ≥3 (grade 3 or 4): 23.5%
  Patients who developed grade ≥3 AEs: 47.1%
  Patients with serious AEs: 7 patients
Cohorts 160, 320, 480 mg QD and 300 mg BID
  Maximum tolerated dose (MTD): not reached
